# Data from paper PMC7941583 (Cancer Reports, 2020).
# The star is where a group is joined. Cbz = O=C(OCc1ccccc1)*; CH2F = FC*
# Columns and labels:
# LNCaP cells [1] = experiment: Colony forming efficiency, LNCaP; format: cell-based, human; details: Figure 4A
# How it was run: (§1)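 Serum-free adapted cells were trypsinized (0.25% trypsin in PBS, 5 min, 37°C) into single-cell suspensions; suspensions under 90% trypan-blue-viable were discarded. 1000 cells per 65-mm dish were grown 21 days at 37°C, 5% CO2, in RPMI 1640 plus ITS+1 with test compound, refreshed every 5 days. Colonies were fixed in 1% formaldehyde and stained with methylene blue. CFE = colonies/cells inoculated × 100.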
# PC‐3 cells [2] = experiment: Colony forming efficiency, PC‐3; format: cell-based, human; details: PC‐3, Figure 4A
# How it was run: as §1
# DU145 cells [3] = experiment: Colony forming efficiency, DU145; format: cell-based, human; details: DU145, Figure 4A
# How it was run: as §1
# LNCaP cells [4] = experiment: Cell cycle analysis; format: cell-based, human; details: 10^−6 M; for proportion of cells sub‐G0/G1: 48‐hour timepoint
# How it was run: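 Serum-free adapted LNCaP cells treated with test compound over a time course to 48 h. Harvested cells stained with propidium iodide and analysed by flow cytometry. Phases were assigned by DNA content: 2n is G1, 4n is G2/M, and between 2n and 4n is S. Cells below 2n (sub-G1) were scored as apoptotic. Results are percentages of cells per phase.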
# LNCaP cells [5] = experiment: TUNEL assay of apoptosis; format: cell-based, human; details: for proportion of apoptotic cells (TUNEL): 10^−6 M, 60 hours post‐treatment
# How it was run: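 Serum-free adapted LNCaP cells (5 × 10^5 per 75 cm2 flask) were treated with 10−6 M test compound or vehicle over a time course. Z-VAD-FMK (50 μM) was added 1 h before compound where indicated. Adherent plus floating cells were cytospun and stained by TdT fluorescein in situ labelling. Positive cells were counted per 500 cells in five fields, on three slides per sample; results are % apoptotic cells.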
# RARα = molecular target: T1, RARα (Homo sapiens, UniProt P10276); details: binding affinities of synthetic retinoids; cited from earlier work
# T1 sequence (P10276 183-417 limits assumed): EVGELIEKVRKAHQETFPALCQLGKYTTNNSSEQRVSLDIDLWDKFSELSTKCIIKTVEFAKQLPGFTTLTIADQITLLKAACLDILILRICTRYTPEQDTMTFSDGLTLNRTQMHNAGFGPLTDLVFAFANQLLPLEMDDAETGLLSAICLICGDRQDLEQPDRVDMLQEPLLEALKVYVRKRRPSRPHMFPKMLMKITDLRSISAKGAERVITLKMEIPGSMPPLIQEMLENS
# RARβ = molecular target: T2, RARβ (Homo sapiens, UniProt P10826); details: binding affinities of synthetic retinoids; cited from earlier work
# T2 sequence (P10826 183-417 limits assumed): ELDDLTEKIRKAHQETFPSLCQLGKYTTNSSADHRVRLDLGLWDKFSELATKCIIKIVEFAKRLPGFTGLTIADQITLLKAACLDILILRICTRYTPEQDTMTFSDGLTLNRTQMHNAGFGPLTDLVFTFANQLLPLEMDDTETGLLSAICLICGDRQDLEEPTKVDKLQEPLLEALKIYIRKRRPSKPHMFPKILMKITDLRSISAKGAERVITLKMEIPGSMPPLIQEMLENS
# RARγ = molecular target: T3, RARγ (Homo sapiens, UniProt P13631); details: binding affinities of synthetic retinoids; cited from earlier work
# T3 sequence (P13631 185-419 limits assumed): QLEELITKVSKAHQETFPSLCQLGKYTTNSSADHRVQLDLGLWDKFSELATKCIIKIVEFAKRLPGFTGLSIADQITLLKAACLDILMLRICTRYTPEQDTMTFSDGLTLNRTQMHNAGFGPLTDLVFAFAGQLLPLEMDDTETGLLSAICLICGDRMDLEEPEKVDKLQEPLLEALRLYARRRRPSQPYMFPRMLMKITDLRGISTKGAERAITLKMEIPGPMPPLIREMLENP
# LNCaP cells [6] = details: previous data; cited from earlier work
# LNCaP cells [7] = experiment: Cell growth; format: cell-based, human
# LNCaP cells [8] = experiment: Adipogenic differentiation; format: cell-based, human
# LNCaP cells [9] = experiment: Metabolic activity; format: cell-based, human; details: concentrations of 10^−6 M and above
# How it was run: (§2)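 Serum-free adapted LNCaP, PC-3, DU145 or RWPE-1 cells were seeded at 400 cells/well in RPMI-1640 plus ITS+1. Test compound was added at seeding and again at day 2 by medium change. Viability was read at day 5 as intracellular ATP by luminescence (ViaLight HS). Results are % viable cells relative to vehicle control; at least three experiments in triplicate, mean ± SD.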
# PC‐3 cells [10] = experiment: Metabolic activity; format: cell-based, human; details: PC‐3, concentrations of 10^−6 M and above
# How it was run: as §2
# DU145 cells [11] = experiment: Metabolic activity; format: cell-based, human; details: DU145, concentrations of 10^−6 M and above
# How it was run: as §2
# RWPE‐1 cells = experiment: Metabolic activity; format: cell-based, human; details: non‐tumorigenic RWPE‐1 compared with PC cell lines
# How it was run: as §2
# LNCaP cells [12] = experiment: Agarose gel electrophoresis of DNA; format: cell-based, human; details: time course
# caspase‐3 = experiment: Fluorometric caspase‐3 activity in LNCaP lysates; format: cell-based, human; details: 10^−6 M
# How it was run: (§3)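 Serum-free adapted LNCaP cells were treated with 10−6 M test compound, with pan-caspase inhibitor and etoposide arms as indicated. Lysate was mixed with an equal volume of 20 mM HEPES pH 7.5, 10% glycerol, 2 mM DTT containing 50 μM substrate: DEVD-AFC (caspase-3), IETD-AFC (caspase-8) or LEHD-AFC (caspase-9). Background wells lacked lysate. Fluorescence was read at 400 nm excitation/508 nm emission, expressed as fold over control.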
# caspase‐8 = experiment: Fluorometric caspase‐8 activity in LNCaP lysates; format: cell-based, human; details: 10^−6 M
# How it was run: as §3
# caspase‐9 = experiment: Fluorometric caspase‐9 activity in LNCaP lysates; format: cell-based, human; details: 10^−6 M
# How it was run: as §3
# PC‐3 cells [13] = experiment: Cell growth; format: cell-based, human
# DU145 cells [14] = experiment: Cell growth; format: cell-based, human
Compound,"colony forming efficiency (CFE), antagonists (LNCaP cells [1])","colony forming efficiency (CFE), antagonists (PC‐3 cells [2])","colony forming efficiency (CFE), antagonists (DU145 cells [3])",proportion of apoptotic cells (TUNEL) (LNCaP cells [5]),ED50 RARα (RARα) [nM],ED50 RARβ (RARβ) [µM],ED50 RARγ (RARγ),further results
"CCc1ccc(C2=CC(C)(C)Sc3ccc(C#Cc4ccc(C(=O)O)cc4)cc32)cc1 [AGN194310, 4‐[[4‐(4‐Ethylphenyl)‐2,2‐dimethyl‐(2H)‐thiochromen‐6‐yl]‐ethynyl]‐benzoic acid]",diminished the CFE,diminished the CFE,diminished the CFE,35%,4.3,0.005,2 nM,proportion of cells in G1 phase (LNCaP cells [4]): gradually increased; proportion of cells in S‐phase (LNCaP cells [4]): fall; proportion of cells sub‐G0/G1 (LNCaP cells [4]): ~60%; colony formation (LNCaP cells [6]): inhibited colony formation
"CC1(C)CCC(C)(C)c2c1cc(C(=O)Nc1cc(F)c(C(=O)O)c(F)c1)c(O)c2Cl [AGN195183, 4‐(4‐Chloro‐3‐hydroxy‐5,5,8,8‐tetramethyl‐5,6,7,8‐tetrahydronaphthalene‐2‐carboxamido)‐2,6‐difluorobenzoic acid]",,,,,20.1,>5,>5000 nM,
"CCOc1c(Br)cc(C(=O)Nc2ccc(C(=O)O)cc2)cc1C(=O)c1ccc(C)cc1 [AGN196996, 4‐(3‐Bromo‐4‐ethoxy‐5‐(4‐methylbenzoyl)benzamido)benzoic acid]","neither ATRA, nor the RARα‐selective antagonist AGN196996 (Figure 1, S1C, S1F and Table 1) proved as effective AGN205728 or AGN194310","neither ATRA, nor the RARα‐selective antagonist AGN196996 (Figure 1, S1C, S1F and Table 1) proved as effective AGN205728 or AGN194310","neither ATRA, nor the RARα‐selective antagonist AGN196996 (Figure 1, S1C, S1F and Table 1) proved as effective AGN205728 or AGN194310",little evidence of induction of apoptosis,3.9,4.036,>10 000 nM,"effect of co‐treatment on AGN195183‐mediated growth inhibition (LNCaP cells [7]; 4 days, AGN196996 10^−8 M with AGN195183 10^−8 M): abolished AGN195183‐mediated growth inhibition; effect of co‐treatment with ATRA on proliferation (LNCaP cells [7]; 4 days, AGN196996 10^−8 M with ATRA 10^−8 M): promoted proliferation of LNCaP cells"
"CC1(C)CCC(C)(C)c2cc(/C(=N\O)c3cc4cc(C(=O)O)ccc4[nH]3)ccc21 [AGN205327, 2‐[(E)‐N‐Hydroxy‐C‐(5,5,8,8‐tetramethyl‐6,7‐dihydronaphthalen‐2‐yl)carbonimidoyl]‐1H‐indole‐5‐carboxylic acid]",,,,,3766.0,0.734,32 nM,"effect on ciglitazone‐induced adipogenesis (LNCaP cells [8]; AGN205327 added later than 48 hours post‐induction): failed to have any effect; inhibition of ciglitazone‐induced adipogenic differentiation (LNCaP cells [8]; ciglitazone (10^−7 M), AGN205327 10^−7 M given between 48 hours pre‐ and post‐addition of ciglitazone): ≤ 70%"
"Cc1ccc(C2=CCC(C)(C)c3cc(C(/C=C/c4ccc(C(=O)O)cc4)=N/O)ccc32)cc1 [AGN205728, 4‐[(E,3E)‐3‐[8,8‐Dimethyl‐5‐(4‐methylphenyl)‐7H‐naphthalen‐2‐yl]‐3‐hydroxyiminoprop‐1‐enyl]benzoic acid]",diminished the CFE,diminished the CFE,diminished the CFE,40%,2400.0,4.248,3 nM,metabolic activity (LNCaP cells [9]): abolishing metabolic activity; metabolic activity (PC‐3 cells [10]): abolishing metabolic activity; metabolic activity (DU145 cells [11]): abolishing metabolic activity; response of metabolic activity (RWPE‐1 cells): significantly diminished response; proportion of cells in G1 phase (LNCaP cells [4]): gradually increased; proportion of cells in S‐phase (LNCaP cells [4]): fall; proportion of cells sub‐G0/G1 (LNCaP cells [4]): ~40%; DNA fragmentation pattern (LNCaP cells [12]): discrete laddering pattern that is typical of cells undergoing apoptosis; activation of caspase‐3 (caspase‐3): failed to activate; activation of caspase‐8 (caspase‐8): failed to activate; activation of caspase‐9 (caspase‐9): failed to activate
"CC1=C(/C=C/C(C)=C/C=C/C(C)=C/C(=O)O)C(C)(C)CCC1 [ATRA, All‐trans‐retinoic acid]",,,,,,,,"effect on cell growth (LNCaP cells [7]; 10^−8 M and above): progressively diminished cell growth; increase in cell numbers (LNCaP cells [7]; 5 days, 10^−11‐10^−9 M): up to 1.5 fold; effect on cell growth (PC‐3 cells [13]; PC‐3, 10^−8 M and above): progressively diminished cell growth; increase in cell numbers (PC‐3 cells [13]; PC‐3, 5 days, 10^−11‐10^−9 M): up to 1.5 fold; effect on cell growth (DU145 cells [14]; DU145, 10^−8 M and above): progressively diminished cell growth; increase in cell numbers (DU145 cells [14]; DU145, 5 days, 10^−11‐10^−9 M): up to 1.5 fold"
O=C(Nc1ccccc1)c1cc([N+](=O)[O-])ccc1Cl [GW9662],,,,,,,,"inhibition of accumulation of lipid droplets (LNCaP cells [8]; differentiation medium, day 14, AGN205327 10^−7 M, GW9662 10^−5 M): of a similar order"
Cbz-Val-Ala-Asp-CH2F [reference compound],,,,,,,,"effect of pre‐treatment on AGN205728‐induced apoptosis (TUNEL) (LNCaP cells [5]; Z‐VAD‐FMK 5 × 10^−5 M, AGN205728 10^−6 M): failed to diminish induction of apoptosis by AGN205728"
